Among the data in the RNAGym collection of RNA variant scans (doi:10.1126/science.aae0568) are yeast fitness values, retold here.

Variants at the floor of the assay were thinned out. Bounds are passed on as bounds.

Sequences and labels used below:
B1: tRNA (parent)
chain: GUUCCGUUGGCGUAAUGGUAACGCGUCUCCCUCCUAAGGAGAAGACUGCGGGUUCGAGUCCCGUACGGAACG

Variants of B1 are the subject of the data set. The data set is described as follows: yeast fitness relative to wild type (ratio to wild type); higher = fitter; tRNA-Arg(CCU), competitive growth, 37 C, YPD. The gist of the method: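 Variants of the tRNA-Arg(CCU) gene were chemically synthesised with a 3% per-site mutation rate across 69 sites and placed at the native genomic locus in Saccharomyces cerevisiae. Six parallel replicates of the pooled strains were competed in YPD at 37°C for 24 hours, and gene amplicons from the start and end populations were read by 100-nucleotide paired-end sequencing. Darwinian fitness relative to wild type was derived from changes in genotype frequencies. Genotypes required ≥ 100 starting reads, and estimates < 0.5 were set to 0.5.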
With C11G A45U U64C, the yeast fitness was at most 0.5.

Consider C29G C61U C66A, for which the yeast fitness is at most 0.5.

Turning to C22G C34G C61G A69G, the yeast fitness was at most 0.5.

C11U G25A C62G: the yeast fitness stood at 0.569.

On to C4G G25A A45G, for which the yeast fitness was at most 0.5.

In the case of C33U A45U G68A, the yeast fitness is 0.67.

In the case of G9C C46U A65U A69U, the yeast fitness is at most 0.5.

For the variant C27U G50A, the yeast fitness stood at 0.991.

Turning to A15G A20C C34A, the yeast fitness is at most 0.5.

Regarding A36C A69U, the yeast fitness amounted to 0.63.

Take C5A U19C G50A C55A C66A: the yeast fitness was at most 0.5.

Take C27G A57U: the yeast fitness amounted to 0.591.

U19C U28C C29G A57U: the yeast fitness is at most 0.5.

Consider C4A A45U C62U G68A, for which the yeast fitness amounted to 0.562.

Consider U7G A20G U32G A43C A45U, for which the yeast fitness is at most 0.5.

As to C27G G41A C55U, the yeast fitness came to 0.618.

In the case of C4U C24U C55U, the yeast fitness was at most 0.5.

As to U3C U8A C66A, the yeast fitness was found to be 0.529.

On to A15U C24U A37G U54C C66A, for which the yeast fitness is at most 0.5.

As to C4G A69C, the yeast fitness is 0.878.

For the variant U19C A36C G41C, the yeast fitness was at most 0.5.

Turning to C31A C33U G41C U47C G67C, the yeast fitness was at most 0.5.

As for U8A C11U C46U, the yeast fitness was at most 0.5.

For C24U C29U, the yeast fitness was 0.859.

Consider C11U C31G A45G G56U, for which the yeast fitness was at most 0.5.

As for C22U A40G A43U C46G C49G, the yeast fitness is at most 0.5.

Take C49G G58A C66G: the yeast fitness came to 0.564.

As for C5G U16A C33A A43C, the yeast fitness is at most 0.5.

Consider U2C G50A U54A G67A, for which the yeast fitness was at most 0.5.

In the case of C4U A40U G68C, the yeast fitness worked out at 0.68.

C4A G12A: the yeast fitness stood at 0.666.

Consider G6A C61U G63C, for which the yeast fitness is at most 0.5.

Regarding C11G C62G, the yeast fitness stood at 0.642.

Consider A20C A40G C62G, for which the yeast fitness is 0.864.

Turning to C5U A15U G39A U53A G68C, the yeast fitness was at most 0.5.

Turning to G6A C11G A21C C22G C30G A45U, the yeast fitness is at most 0.5.

Take C30G C46G G52C G68C: the yeast fitness is at most 0.5.

Regarding G6C G10C C30U U35A, the yeast fitness is at most 0.5.

Regarding C11G C27A C34G, the yeast fitness was at most 0.5.

C5G A14G G17A U32C G56C C60G: the yeast fitness came to 0.554.

With G6A G12A C22U A42C, the yeast fitness is at most 0.5.

With A45U G52A U64C A69U, the yeast fitness was at most 0.5.

Turning to A40C C61U, the yeast fitness came out at 0.799.

U3G C29A: the yeast fitness was determined as 0.533.

For the variant C27U G41A U47C, the yeast fitness is 1.08.

C11G U19A C34G C49G: the yeast fitness is at most 0.5.

For A20C C22A C27G G51C, the yeast fitness is at most 0.5.

With U2C G6A A42C C66U, the yeast fitness is at most 0.5.

As for A42C C66U, the yeast fitness came out at 0.816.

For C5U A21G C29U A45U, the yeast fitness came to 0.538.

On to C4G C22G C24U C29U C30G, for which the yeast fitness was at most 0.5.

As for A15C G23C C31U A57C C66U, the yeast fitness is at most 0.5.

Take U13G U26A: the yeast fitness turned out to be 0.987.

For the variant A43G U59G, the yeast fitness stood at 0.842.

Take G9A G12A C22U U53G: the yeast fitness is at most 0.5.

Turning to U7G C11G C33G G56C C62G, the yeast fitness was at most 0.5.

Take A14U C30U C62G A65G G68C: the yeast fitness is at most 0.5.

Take A20U A21G C29G C49G G63C: the yeast fitness was at most 0.5.

In the case of U7G U64A, the yeast fitness is 0.971.

Take C11U A15U C27G: the yeast fitness is 0.529.

On to A21C U59A A65U, for which the yeast fitness was at most 0.5.

On to A42C C62U C66U, for which the yeast fitness came to 0.507.

Take U8A A42U: the yeast fitness amounted to 0.833.

On to A43G G51C, for which the yeast fitness is 0.56.

With C5A G17C A43U, the yeast fitness is 0.543.

As to G12A A21C C31U, the yeast fitness was at most 0.5.

For A37C A57U A65U, the yeast fitness came out at 0.637.

As to G17A A37U U47A G68C, the yeast fitness is 0.645.

Take U28C C33G G38A U64G: the yeast fitness is at most 0.5.

In the case of C31G C33G, the yeast fitness came out at 0.565.

G17C G25C: the yeast fitness stood at 0.658.

In the case of C4G U7G G12C A20U G63A C66A, the yeast fitness was at most 0.5.

On to U7A A69U, for which the yeast fitness turned out to be 0.759.

On to C5U U13A C29G C31A G63C, for which the yeast fitness was determined as 0.533.

On to G6A C31G C34G A43U G68C A69G, for which the yeast fitness was at most 0.5.

As to U3A C5A G17A C22U C66U, the yeast fitness was 0.531.

For C11G G68C, the yeast fitness was determined as 0.597.

Take C11U U26C U47A G50A: the yeast fitness is at most 0.5.

Consider C11U C30U C34G G68C, for which the yeast fitness was at most 0.5.

U8C A45C C46U: the yeast fitness turned out to be 0.716.

As to C4A C29U C55U G63A, the yeast fitness is at most 0.5.

For the variant C11A U19A C29A U32A G48C C55G, the yeast fitness was at most 0.5.

Consider G10A C11A G39C G44C G52C U53C C66G, for which the yeast fitness is at most 0.5.

On to U2A U8A A42U G52C, for which the yeast fitness was at most 0.5.

In the case of G6A C22U A42C U54A, the yeast fitness is at most 0.5.

G9C A14U C27G C29U C46U C60G: the yeast fitness was found to be 0.596.

With A21G C34G A42U, the yeast fitness is at most 0.5.

With A36C A37U G50C C66U, the yeast fitness is 0.56.

On to U8C C49A G68C, for which the yeast fitness is at most 0.5.

C4G C61G A65C: the yeast fitness was at most 0.5.

As to A40G C49G, the yeast fitness came to 0.655.

Turning to C33G G41C A43C, the yeast fitness is at most 0.5.

On to C31U C66A, for which the yeast fitness was 0.774.

On to C46A C62U A69C, for which the yeast fitness was 0.69.

As for A14U G23A U32C, the yeast fitness was at most 0.5.

C4U C66U: the yeast fitness came out at 0.978.

Consider A14G A57G G68C, for which the yeast fitness is 0.616.

Turning to C29U C34G A43U C62U A65U A69C, the yeast fitness is at most 0.5.

In the case of G25A G39C A57C, the yeast fitness is at most 0.5.

On to C4A U16C G17A U59A, for which the yeast fitness is at most 0.5.

In the case of U7C C11U C61U A65G G68C, the yeast fitness was at most 0.5.

Turning to C5A U26C, the yeast fitness came to 0.954.

As for G38C C46G G51C A57C C61U, the yeast fitness was at most 0.5.

Consider U3A A40C C62G G68C, for which the yeast fitness is at most 0.5.

As for A40G A42G A43G U59C, the yeast fitness is at most 0.5.

As for C4A C49U C55A C66U, the yeast fitness turned out to be 0.545.

Regarding A14C U19C C27A A43G, the yeast fitness is at most 0.5.

Take C5G U7G A57G: the yeast fitness is at most 0.5.

Regarding C4U C11U A43U C55G, the yeast fitness is at most 0.5.

For G10A C11U A15G C30U C60G, the yeast fitness is at most 0.5.

For the variant C4G C30G U54A C55U, the yeast fitness was at most 0.5.

As to A14G C29A A37G, the yeast fitness is at most 0.5.

Regarding C29U C33A G38A G58C A65U, the yeast fitness was at most 0.5.

As to C31G A65G, the yeast fitness came out at 0.867.

For the variant A14U A37U A40C A42G, the yeast fitness was at most 0.5.

On to U13G U26G C33G U47A, for which the yeast fitness was determined as 0.602.

With A20C C22G C33U A45U, the yeast fitness was at most 0.5.

Regarding C22G A69G, the yeast fitness worked out at 0.952.

As to U8G C22U C62A, the yeast fitness is 0.559.

For the variant C29G U32A A65U, the yeast fitness was at most 0.5.

As to C27U G38C G67A, the yeast fitness was at most 0.5.

Take C5G U26C A42G A57G A70G: the yeast fitness was at most 0.5.

In the case of G10C G39C G51A, the yeast fitness is at most 0.5.

Take C27U C34G G50A G68C: the yeast fitness was at most 0.5.

Consider U26C C30A C49U, for which the yeast fitness stood at 0.533.

Consider A20G C34A A42U G58A C62U G63A, for which the yeast fitness was 0.583.

Regarding G9C C11G G12C U28C C61U, the yeast fitness worked out at 0.747.

For U16C A43C A45U C49G, the yeast fitness is 0.722.

For A37U A42C A69C, the yeast fitness was at most 0.5.

In the case of U7C G41A A42C G50C A65C, the yeast fitness was at most 0.5.

G12C U32G C33G G48C: the yeast fitness was at most 0.5.

For C30U G63C A69U, the yeast fitness is 0.527.

Consider C34A U53C, for which the yeast fitness is 0.559.

G10C G12C G39A C61U A69C: the yeast fitness stood at 0.528.

Take A40G C46U U53G: the yeast fitness is at most 0.5.

Take A42C C55U: the yeast fitness stood at 0.744.

With U13A G17A U32A, the yeast fitness is at most 0.5.

A20U U28G C30U U32G C34G: the yeast fitness was at most 0.5.

In the case of G6C C24U G38C A40G U47C, the yeast fitness is at most 0.5.

For U3G G17C A42U C62U, the yeast fitness was at most 0.5.

Regarding U7C A40G G52A A65C, the yeast fitness is at most 0.5.

G25C A45G G50A C62G: the yeast fitness is at most 0.5.

With U8G U28A C34G G39C A57G C66U, the yeast fitness is at most 0.5.

In the case of A21U C29U, the yeast fitness was 0.588.

For the variant U19A G67U, the yeast fitness turned out to be 0.974.

As for U3C C27U A42G G67A, the yeast fitness was at most 0.5.

Turning to C34G A40G, the yeast fitness was found to be 0.642.

In the case of C5G C62G A65U, the yeast fitness is at most 0.5.

With A15G, the yeast fitness was determined as 0.987.

U3C C24A A43G G52A G58A: the yeast fitness is at most 0.5.

Take A15G U19C G51C C55U: the yeast fitness amounted to 0.582.

Turning to C29A A45C G48C C49G, the yeast fitness was at most 0.5.

G9A A57C: the yeast fitness was determined as 0.591.

On to C4G C24A C46U, for which the yeast fitness was 0.608.

With C30U G50C C61G, the yeast fitness is at most 0.5.

On to G9A U16C A20C A40G C55U, for which the yeast fitness was at most 0.5.

Regarding C11A C55G A69C, the yeast fitness is at most 0.5.

On to G10A C11U G58C A65U, for which the yeast fitness is at most 0.5.

With A15U C31A C60G, the yeast fitness was at most 0.5.

Turning to G23C G63A, the yeast fitness is 0.51.

U13A A15G C22G C24U G44A U53G: the yeast fitness is at most 0.5.

On to C5A G17C G25A U59C, for which the yeast fitness is at most 0.5.

Turning to G12C U13A A20C A21G U26G, the yeast fitness is at most 0.5.

As for U2C C27U A43G G56A, the yeast fitness was at most 0.5.

C27G C34U G41C G51A: the yeast fitness is at most 0.5.

Regarding U2C G12A U19C A21U G58C, the yeast fitness turned out to be 0.603.

For C27U C66G, the yeast fitness was determined as 0.744.
